Calls of active or inactive are those of the source. The rule behind the calls is not given here.
Key:
Brugia pahangi [1] = assay: Antinematodal activity against Brugia pahangi assessed as inhibition of worm motility at day 6 by worminator analysis; format: functional; details: time 6 day
Outline: (§1)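 Single adult female worm per well in RPMI-1640 (25 mM HEPES, 2.0 g/L NaHCO₃, 5% heat-inactivated FBS, 1X antibiotic/antimycotic), 4 replicate wells, 6 days at 37°C, 5% CO₂. Motility recorded 60 s per plate on days 0, 1, 2, 3 and 6 as pixels displaced/s. Inhibition = (1 − treated MMU/mean 1% DMSO control MMU) × 100, floored at zero. IC₅₀ from 3- and 6-point dilutions.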

Trichuris muris [2] = assay: Antinematodal activity against Trichuris muris assessed as inhibition of worm motility at day 6 by worminator analysis; format: functional; details: time 6 day
Outline: (§2)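 Two adult worms per well in RPMI-1640 (25 mM HEPES, 2.0 g/L NaHCO₃, 5% heat-inactivated FBS, 1X antibiotic/antimycotic), 4 replicate wells, 6 days at 37°C, 5% CO₂. Motility recorded 60 s per plate as pixels displaced/s on days 0, 1, 2, 3 and 6. Inhibition = (1 − treated MMU/mean 1% DMSO control MMU) × 100, floored at zero. IC₅₀ from 3- and 6-point dilutions.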

Candida albicans [3] = assay: Antifungal activity against Candida albicans CAAL28 infected in BALB/c mouse candidiasis model administered once daily for 3 days; format: functional, organism-based; details: CAAL28, 72 h
Brugia pahangi [4] = assay: Antinematodal activity against Brugia pahangi assessed as inhibition of worm motility measured immediately by worminator analysis; format: functional; outline: as §1
Trichuris muris [5] = assay: Antinematodal activity against Trichuris muris assessed as inhibition of worm motility at day 1 by worminator analysis; format: functional; outline: as §2
Trichuris muris [6] = assay: Antinematodal activity against Trichuris muris assessed as inhibition of worm motility at day 5 by worminator analysis; format: functional; details: time 5 day
Brugia pahangi [7] = assay: Antinematodal activity against Brugia pahangi assessed as inhibition of worm motility at day 1 by worminator analysis; format: functional; details: time 1 day; outline: as §1
Brugia pahangi [8] = assay: Antinematodal activity against Brugia pahangi assessed as inhibition of worm motility at day 3 by worminator analysis; format: functional; details: time 3 day; outline: as §1
Trichuris muris [9] = assay: Antinematodal activity against Trichuris muris assessed as inhibition of worm motility at day 2 by worminator analysis; format: functional; details: time 2 day; outline: as §2
Trichuris muris [10] = assay: Antinematodal activity against Trichuris muris assessed as inhibition of worm motility measured immediately by worminator analysis; format: functional; outline: as §2
Candida albicans [11] = assay: Antifungal activity against Candida albicans CAAL28 infected in BALB/c mouse candidiasis model assessed as animal survival pre-infected for 1 hr followed by compound addition at 10 mg/kg administered once daily for 3 days and measured on day 4 (reference value: 25%); format: functional; details: time 4 day
Brugia pahangi [12] = assay: Antinematodal activity against Brugia pahangi assessed as inhibition of worm motility at day 2 by worminator analysis; format: functional; details: time 2 day; outline: as §1
Saccharomyces cerevisiae [13] = assay: Antifungal activity against Saccharomyces cerevisiae harboring heterozygous YPR136C deletion mutant assessed as sensitivity by measuring ratio of control intensity to treatment intensity by chemogenomic screening analysis relative to control; format: functional
Saccharomyces cerevisiae [14] = assay: Antifungal activity against Saccharomyces cerevisiae harboring heterozygous ENP1 deletion mutant assessed as sensitivity by measuring ratio of control intensity to treatment intensity by chemogenomic screening analysis relative to control; format: functional
Saccharomyces cerevisiae [15] = assay: Antifungal activity against Saccharomyces cerevisiae harboring heterozygousYDL144C deletion mutant assessed as sensitivity by measuring ratio of control intensity to treatment intensity by chemogenomic screening analysis relative to control; format: functional
Saccharomyces cerevisiae [16] = assay: Antifungal activity against Saccharomyces cerevisiae harboring heterozygous HYP2 deletion mutant assessed as sensitivity by measuring ratio of control intensity to treatment intensity by chemogenomic screening analysis relative to control; format: functional
Saccharomyces cerevisiae [17] = assay: Antifungal activity against Saccharomyces cerevisiae harboring heterozygous UTP14 deletion mutant assessed as sensitivity by measuring ratio of control intensity to treatment intensity by chemogenomic screening analysis relative to control; format: functional
Brugia pahangi [18] = assay: Antinematodal activity against Brugia pahangi infected in mongolian jirds assessed as reduction in reproductive output at 10 mg/kg, po administered twice daily for 5 days; format: functional, organism-based; details: time 5.0 day
Outline: (§3)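 Male jirds (5–7 weeks, 50–60 g) infected ip with 200 L3. Oral dosing in 5% glucose started 5 months post-infection; vehicle received 5% glucose. Necropsy 5 days after last dose (6 animals/treated group, 9 vehicle). Worms recovered and counted. Ex vivo MF release compared by Kruskal–Wallis/Dunn. Embryograms were scored blinded by hemocytometer, ≥200 stages per female, 6–9 females/group, and analysed by two-way ANOVA/Dunnett versus vehicle.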

Saccharomyces cerevisiae [19] = assay: Antifungal activity against Saccharomyces cerevisiae harboring heterozygous RSC9 deletion mutant assessed as sensitivity by measuring ratio of control intensity to treatment intensity by chemogenomic screening analysis relative to control; format: functional
Brugia pahangi [20] = assay: Antinematodal activity against Brugia pahangi infected in mongolian jirds assessed as increase in number of deformed eggs at 10 mg/kg, po administered twice daily for 5 days; format: functional, organism-based; details: time 5.0 day; outline: as §3
Brugia pahangi [21] = assay: Antinematodal activity against Brugia pahangi infected in mongolian jirds assessed as reduction in worm fecundity at 10 mg/kg, po administered twice daily for 5 days; format: functional, organism-based; details: time 5.0 day; outline: as §3
Trichuris muris [22] = assay: Downregulation of acyl-CoA synthetase expression in Trichuris muris at 100 uM incubated for 2 to 3 hrs; format: functional; details: time 2-3 hrs
Outline: (§4)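 Adult female worms exposed in vitro to compound or 1% DMSO vehicle, then frozen at −80°C. RNA-seq reads aligned to the T. muris genome (PRJEB126, WBPS16) with STAR and counted per gene with featureCounts. Expression expressed as FPKM. Fold changes and significance relative to DMSO controls calculated with DESeq2.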

Brugia pahangi [23] = assay: Antinematodal activity against Brugia pahangi infected in mongolian jirds assessed as embryos with autophagolysosomes pre-infected for 5 months followed by compound addition at 10 mg/kg, po administered twice daily for 5 days; format: functional, organism-based; details: time 5.0 day
Outline: (§5)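 Male jirds (5–7 weeks, 50–60 g) infected ip with 200 L3. At 5 months, dosed orally in 5% glucose; vehicle received 5% glucose. Necropsy 5 days after last dose. Adult females fixed in 2.5% glutaraldehyde/2% paraformaldehyde in 0.1 M cacodylate, Spurr-embedded, ultrathin sections contrasted with uranyl substitute and lead citrate, imaged by TEM.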

Trichuris muris [24] = assay: Downregulation of Hippo gene expression in Trichuris muris at 100 uM incubated for 2 to 3 hrs; format: functional; details: time 2-3 hrs; outline: as §4
Brugia pahangi [25] = assay: Antinematodal activity against Brugia pahangi infected in mongolian jirds assessed as reduction in number of microfilarial release at 10 mg/kg, po administered twice daily for 5 days; format: functional, organism-based; details: time 5.0 day; outline: as §3
Brugia pahangi [26] = assay: Antinematodal activity against Brugia pahangi infected in mongolian jirds assessed as deformed embryos with globular material pre-infected for 5 months followed by compound addition at 10 mg/kg, po administered twice daily for 5 days; format: functional, organism-based; details: time 5.0 day; outline: as §5
Saccharomyces cerevisiae [27] = assay: Antifungal activity against Saccharomyces cerevisiae harboring heterozygous RPC19 deletion mutant assessed as sensitivity by measuring ratio of control intensity to treatment intensity by chemogenomic screening analysis relative to control; format: functional
Trichuris muris [28] = assay: Downregulation of mitochondrial acyl carrier reductase expression in Trichuris muris at 100 uM incubated for 2 to 3 hrs; format: functional; details: time 2-3 hrs; outline: as §4
Brugia pahangi [29] = assay: Antinematodal activity against Brugia pahangi infected in mongolian jirds assessed as deformed embryos with punctate pre-infected for 5 months followed by compound addition at 10 mg/kg, po administered twice daily for 5 days; format: functional, organism-based; details: time 5.0 day; outline: as §5
Brugia pahangi [30] = assay: Antinematodal activity against Brugia pahangi infected in mongolian jirds assessed as reduction in number of eggs at 10 mg/kg, po administered twice daily for 5 days; format: functional, organism-based; details: time 5.0 day; outline: as §3
Trichuris muris [31] = assay: Downregulation of AMPK gene expression in Trichuris muris at 100 uM incubated for 2 to 3 hrs; format: functional; details: time 2-3 hrs; outline: as §4
Trichuris muris [32] = assay: Downregulation of mTOR gene expression in Trichuris muris at 100 uM incubated for 2 to 3 hrs; format: functional; details: time 2-3 hrs; outline: as §4
Brugia pahangi [33] = assay: Antinematodal activity against Brugia pahangi by worminator analysis; format: functional, organism-based; outline: as §1
Trichuris muris [34] = assay: Downregulation of Wnt gene expression in Trichuris muris at 100 uM incubated for 2 to 3 hrs; format: functional; details: time 2-3 hrs; outline: as §4
Brugia pahangi [35] = assay: Antinematodal activity against Brugia pahangi infected in mongolian jirds assessed as deformed embryos with vacuolated spaces pre-infected for 5 months followed by compound addition at 10 mg/kg, po administered twice daily for 5 days; format: functional, organism-based; details: time 5.0 day; outline: as §5
Brugia pahangi [36] = assay: Antinematodal activity against Brugia pahangi infected in mongolian jirds assessed as reduction in worm burden at 10 mg/kg, po administered twice daily for 5 days; format: functional, organism-based; details: time 5.0 day; outline: as §3
Saccharomyces cerevisiae [37] = assay: Antifungal activity against Saccharomyces cerevisiae harboring heterozygous YGR115C deletion mutant assessed as sensitivity by measuring ratio of control intensity to treatment intensity by chemogenomic screening analysis relative to control; format: functional
Saccharomyces cerevisiae [38] = assay: Antifungal activity against Saccharomyces cerevisiae harboring heterozygous PMC1 deletion mutant assessed as sensitivity by measuring ratio of control intensity to treatment intensity by chemogenomic screening analysis relative to control; format: functional
Trichuris muris [39] = assay: Antinematodal activity against Trichuris muris by worminator analysis; format: functional, organism-based; outline: as §2
Brugia pahangi [40] = assay: Antinematodal activity against Brugia pahangi infected in mongolian jirds assessed as embryos with mature lysosomes pre-infected for 5 months followed by compound addition at 10 mg/kg, po administered twice daily for 5 days; format: functional, organism-based; details: time 5.0 day; outline: as §5
Brugia pahangi [41] = assay: Antinematodal activity against Brugia pahangi infected in mongolian jirds assessed as tissue damage in reproductive tracts pre-infected for 5 months followed by compound addition at 10 mg/kg, po administered twice daily for 5 days; format: functional, organism-based; details: time 5.0 day; outline: as §5
Trichuris muris [42] = assay: Downregulation of fatty acid synthase expression in Trichuris muris at 100 uM incubated for 2 to 3 hrs; format: functional; details: time 2-3 hrs; outline: as §4
Saccharomyces cerevisiae [43] = assay: Antifungal activity against Saccharomyces cerevisiae harboring heterozygous PMP1 deletion mutant assessed as sensitivity by measuring ratio of control intensity to treatment intensity by chemogenomic screening analysis relative to control; format: functional

OC(Cn1cncn1)(Cn1cncn1)c1ccc(F)cc1F [FLUCONAZOLE]
inhibition (INH) (Brugia pahangi [1]): 4%
inhibition (INH) (Trichuris muris [2]): 13%
IC50 (Candida albicans [3]): > 100 µM
inhibition (INH) (Brugia pahangi [4]): 10%
inhibition (INH) (Trichuris muris [5]): 6%
inhibition (INH) (Trichuris muris [6]): 20%
inhibition (INH) (Brugia pahangi [7]): 15%
inhibition (INH) (Brugia pahangi [8]): 11%
inhibition (INH) (Trichuris muris [9]): 21%
inhibition (INH) (Trichuris muris [10]): 6%
Activity (Candida albicans [11]): >50%
inhibition (INH) (Brugia pahangi [12]): 7%

CN(CCc1ccccc1)CC(O)(Cn1cncn1)c1ccc(F)cc1F.Cl (stereo not drawn)
log2(ratio) (Saccharomyces cerevisiae [13]): -3.12
inhibition (INH) (Brugia pahangi [1]): 14%
inhibition (INH) (Trichuris muris [2]): 0%
log2(ratio) (Saccharomyces cerevisiae [14]): -2.17
inhibition (INH) (Brugia pahangi [4]): 32%
inhibition (INH) (Trichuris muris [5]): 15%
inhibition (INH) (Trichuris muris [6]): 1%
inhibition (INH) (Brugia pahangi [7]): 19%
inhibition (INH) (Brugia pahangi [8]): 8%
inhibition (INH) (Trichuris muris [9]): 10%
log2(ratio) (Saccharomyces cerevisiae [15]): -4.93
inhibition (INH) (Trichuris muris [10]): 15%
log2(ratio) (Saccharomyces cerevisiae [16]): -2.45
log2(ratio) (Saccharomyces cerevisiae [17]): -5.53
inhibition (INH) (Brugia pahangi [12]): 6%

CC(C1C2CC3CC(C2)CC1C3)N(C)CC(O)(Cn1cncn1)c1ccc(F)cc1F.Cl (stereo not drawn)
Activity (Brugia pahangi [18]): Active
log2(ratio) (Saccharomyces cerevisiae [19]): -6.48
Activity (Brugia pahangi [20]): Active
Activity (Brugia pahangi [21]): Active
Activity (Trichuris muris [22]): Active
Activity (Brugia pahangi [23]): Active
inhibition (INH) (Brugia pahangi [1]): 100%
inhibition (INH) (Trichuris muris [2]): 93%
Activity (Trichuris muris [24]): Active
Activity (Brugia pahangi [25]): Active
Activity (Brugia pahangi [26]): Active
log2(ratio) (Saccharomyces cerevisiae [27]): -4.18
Activity (Trichuris muris [28]): Active
inhibition (INH) (Brugia pahangi [4]): 100%
Activity (Brugia pahangi [29]): Active
Activity (Brugia pahangi [30]): Active
Activity (Trichuris muris [31]): Active
Activity (Trichuris muris [32]): Active
inhibition (INH) (Trichuris muris [5]): 32%
IC50 (Brugia pahangi [33]): 2.2 µM
inhibition (INH) (Trichuris muris [6]): 98%
inhibition (INH) (Brugia pahangi [7]): 100%
inhibition (INH) (Brugia pahangi [8]): 99%
inhibition (INH) (Trichuris muris [9]): 42%
Activity (Trichuris muris [34]): Active
Activity (Brugia pahangi [35]): Active
Activity (Brugia pahangi [36]): Active
log2(ratio) (Saccharomyces cerevisiae [37]): -4.65
inhibition (INH) (Trichuris muris [10]): 10%
log2(ratio) (Saccharomyces cerevisiae [38]): -4.67
IC50 (Trichuris muris [39]): 20.4 µM
Activity (Brugia pahangi [40]): Active
inhibition (INH) (Brugia pahangi [12]): 100%
Activity (Brugia pahangi [41]): Active
Activity (Trichuris muris [42]): Active
log2(ratio) (Saccharomyces cerevisiae [43]): -6.54
